Assay results: ChEMBL document CHEMBL1926588, “Sulfur and selenium derivatives of quinazoline and pyrido[2,3-d]pyrimidine: synthesis and study of their potential cytotoxic activity in vitro” (Eur J Med Chem, 2012)

Assays:
CCRF-CEM = assay: Cytotoxicity against human CCRF-CEM cells after 72 hrs by MTT assay; type: functional; conditions: for CC50: read-out: LC50 (the source's name)
Summary of the method: (§1)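 MTT read-out after 72 h exposure at 37 °C in humidified 5% CO2, with five concentrations between 0.01 and 100. GI50 is 50% growth reduction versus untreated controls, TGI is complete growth inhibition, and LC50 is the concentration killing 50% of cells. Minimum three independent experiments.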

HT-29 = assay: Cytotoxicity against human HT-29 cells after 72 hrs by MTT assay; type: functional; conditions: HT-29, 72 h; for CC50: read-out: LC50 (the source's name); summary of the method: as §1
[1] = Cytotoxicity against human HTB-54 cells after 72 hrs by MTT assay; type: functional; conditions: HTB-54, 72 h; for CC50: read-out: LC50 (the source's name); summary of the method: as §1
MCF7 = assay: Cytotoxicity against human MCF7 cells after 72 hrs by MTT assay; type: functional; conditions: MCF7, 72 h; summary of the method: as §1
[2] = Cytotoxicity against human 184B5 cells after 72 hrs by MTT assay; type: cell-based; conditions: for GI50 at 72 h: 184B5 cells; for LC50 / TGI: 184b5, 72 h; summary of the method: as §1
[3] = Cytotoxicity against human BEAS2B cells after 72 hrs by MTT assay; type: cell-based, BEAS-2B; conditions: for GI50 at 72 h: BEAS2B cells; for LC50 / TGI: beas-2b, 72 h; summary of the method: as §1

COc1ccc(CNc2nc([Se]C)nc3ccccc23)cc1
GI50 (CCRF-CEM): > 100 µM
TGI (CCRF-CEM): > 100 µM
CC50 (CCRF-CEM): > 100 µM
GI50 (HT-29): 73.6 µM
TGI (HT-29): > 100 µM
CC50 (HT-29): > 100 µM
GI50 [1]: 33 µM
TGI [1]: > 100 µM
CC50 [1]: > 100 µM
GI50 (MCF7): 42.2 µM
LC50 (MCF7): > 100 µM
TGI (MCF7): 98.6 µM
GI50 at 72 h [2]: 75.6 µM
LC50 [2]: > 100 µM
TGI [2]: > 100 µM
GI50 at 72 h [3]: > 100 µM
LC50 [3]: > 100 µM
TGI [3]: > 100 µM

CCCCC[Se]c1nc(N)c2ccccc2n1
GI50 (CCRF-CEM): 34.8 µM
TGI (CCRF-CEM): 68 µM
CC50 (CCRF-CEM): > 100 µM
GI50 (HT-29): 40.3 µM
TGI (HT-29): > 100 µM
CC50 (HT-29): > 100 µM
GI50 [1]: 34.6 µM
TGI [1]: 84 µM
CC50 [1]: > 100 µM
GI50 (MCF7): 28.6 µM
LC50 (MCF7): 90.4 µM
TGI (MCF7): 59.5 µM
GI50 at 72 h [2]: 15.3 µM
LC50 [2]: 71.85 µM
TGI [2]: 43.6 µM
GI50 at 72 h [3]: 52.2 µM
LC50 [3]: > 100 µM
TGI [3]: > 100 µM

COc1ccc(CNc2nc(S)nc3ccccc23)cc1
GI50 (CCRF-CEM): 10.4 µM
TGI (CCRF-CEM): 41 µM
CC50 (CCRF-CEM): 71.6 µM
GI50 (HT-29): 6.49 µM
TGI (HT-29): 28.6 µM
CC50 (HT-29): 63.9 µM
GI50 [1]: 13.5 µM
TGI [1]: 45.5 µM
CC50 [1]: 77.6 µM
GI50 (MCF7): 7.08 µM
LC50 (MCF7): 78.4 µM
TGI (MCF7): 36.5 µM
GI50 at 72 h [2]: 7.83 µM
LC50 [2]: 69.23 µM
TGI [2]: 36.55 µM
GI50 at 72 h [3]: 6.13 µM
LC50 [3]: 70.18 µM
TGI [3]: 32.5 µM

COc1ccc(CNc2nc(SC)nc3ccccc23)cc1
GI50 (CCRF-CEM): 93.7 µM
TGI (CCRF-CEM): > 100 µM
CC50 (CCRF-CEM): > 100 µM
GI50 (HT-29): 70.2 µM
TGI (HT-29): > 100 µM
CC50 (HT-29): > 100 µM
GI50 [1]: 93.7 µM
TGI [1]: > 100 µM
CC50 [1]: > 100 µM
GI50 (MCF7): 30.9 µM
LC50 (MCF7): > 100 µM
TGI (MCF7): 85.1 µM
GI50 at 72 h [2]: 85.6 µM
LC50 [2]: > 100 µM
TGI [2]: > 100 µM
GI50 at 72 h [3]: 21.7 µM
LC50 [3]: > 100 µM
TGI [3]: 96.24 µM

COc1ccc(CNc2nc(SC)nc3ncccc23)cc1
GI50 (CCRF-CEM): > 100 µM
TGI (CCRF-CEM): > 100 µM
CC50 (CCRF-CEM): > 100 µM
GI50 (HT-29): > 100 µM
TGI (HT-29): > 100 µM
CC50 (HT-29): > 100 µM
GI50 [1]: > 100 µM
TGI [1]: > 100 µM
CC50 [1]: > 100 µM
GI50 (MCF7): 48.1 µM
LC50 (MCF7): > 100 µM
TGI (MCF7): > 100 µM
GI50 at 72 h [2]: 34.2 µM
LC50 [2]: > 100 µM
TGI [2]: 69.77 µM
GI50 at 72 h [3]: 58.5 µM
LC50 [3]: > 100 µM
TGI [3]: > 100 µM

CCCCC[Se]c1nc(N)c2cccnc2n1
GI50 (CCRF-CEM): 12.9 µM
TGI (CCRF-CEM): 42.8 µM
CC50 (CCRF-CEM): 72.6 µM
GI50 (HT-29): 5.91 µM
TGI (HT-29): 20 µM
CC50 (HT-29): 62.1 µM
GI50 [1]: 8.78 µM
TGI [1]: 51 µM
CC50 [1]: 98.5 µM
GI50 (MCF7): 22.7 µM
LC50 (MCF7): 85 µM
TGI (MCF7): 53.8 µM
GI50 at 72 h [2]: 10.3 µM
LC50 [2]: 70.14 µM
TGI [2]: 40.23 µM
GI50 at 72 h [3]: 16.3 µM
LC50 [3]: 73.48 µM
TGI [3]: 44.89 µM

COc1ccc(CNc2nc([SeH])nc3ccccc23)cc1
GI50 (CCRF-CEM): > 100 µM
TGI (CCRF-CEM): > 100 µM
CC50 (CCRF-CEM): > 100 µM
GI50 (HT-29): 71.6 µM
TGI (HT-29): > 100 µM
CC50 (HT-29): > 100 µM
GI50 [1]: 7.11 µM
TGI [1]: 60.9 µM
CC50 [1]: > 100 µM
GI50 (MCF7): 42.7 µM
LC50 (MCF7): > 100 µM
TGI (MCF7): 94 µM
GI50 at 72 h [2]: 71.2 µM
LC50 [2]: > 100 µM
TGI [2]: > 100 µM
GI50 at 72 h [3]: 37.4 µM
LC50 [3]: > 100 µM
TGI [3]: > 100 µM

CCCCCSc1nc(NCc2ccc([Se]C)cc2)c2ccccc2n1
GI50 (CCRF-CEM): > 100 µM
TGI (CCRF-CEM): > 100 µM
CC50 (CCRF-CEM): > 100 µM
GI50 (HT-29): 14.4 µM
TGI (HT-29): > 100 µM
CC50 (HT-29): > 100 µM
GI50 [1]: 19.8 µM
TGI [1]: 50 µM
CC50 [1]: 80.2 µM
GI50 (MCF7): 13 µM
LC50 (MCF7): > 100 µM
TGI (MCF7): 75.2 µM
GI50 at 72 h [2]: 73 µM
LC50 [2]: > 100 µM
TGI [2]: > 100 µM
GI50 at 72 h [3]: 31.2 µM
LC50 [3]: > 100 µM
TGI [3]: > 100 µM

CSc1nc(NCc2ccc([Se]C)cc2)c2ccccc2n1
GI50 (CCRF-CEM): 63.3 µM
TGI (CCRF-CEM): > 100 µM
CC50 (CCRF-CEM): > 100 µM
GI50 (HT-29): > 100 µM
TGI (HT-29): > 100 µM
CC50 (HT-29): > 100 µM
GI50 [1]: 57 µM
TGI [1]: > 100 µM
CC50 [1]: > 100 µM
GI50 (MCF7): 36.4 µM
LC50 (MCF7): > 100 µM
TGI (MCF7): > 100 µM
GI50 at 72 h [2]: 70.3 µM
LC50 [2]: > 100 µM
TGI [2]: > 100 µM
GI50 at 72 h [3]: 73.5 µM
LC50 [3]: > 100 µM
TGI [3]: > 100 µM

Sc1nc(NCc2ccccc2)c2ccccc2n1
GI50 (CCRF-CEM): 82.4 µM
TGI (CCRF-CEM): > 100 µM
CC50 (CCRF-CEM): > 100 µM
GI50 (HT-29): 10.1 µM
TGI (HT-29): 63.5 µM
CC50 (HT-29): > 100 µM
GI50 [1]: 15.2 µM
TGI [1]: > 100 µM
CC50 [1]: > 100 µM
GI50 (MCF7): 27.2 µM
LC50 (MCF7): > 100 µM
TGI (MCF7): > 100 µM
GI50 at 72 h [2]: 49.6 µM
LC50 [2]: > 100 µM
TGI [2]: > 100 µM
GI50 at 72 h [3]: 66.3 µM
LC50 [3]: > 100 µM
TGI [3]: > 100 µM

[SeH]c1nc([SeH])c2cccnc2n1
GI50 [1]: 4.03 µM
TGI [1]: 7.93 µM
CC50 [1]: 68.4 µM
GI50 (MCF7): 9.83 µM
LC50 (MCF7): 82.7 µM
TGI (MCF7): 46.1 µM
GI50 at 72 h [2]: 0.71 µM
LC50 [2]: 67.5 µM
TGI [2]: 8.26 µM

CSc1nc(NCc2ccccc2)c2ccccc2n1
GI50 (CCRF-CEM): 87.9 µM
TGI (CCRF-CEM): > 100 µM
CC50 (CCRF-CEM): > 100 µM
GI50 (HT-29): 36.5 µM
TGI (HT-29): > 100 µM
CC50 (HT-29): > 100 µM
GI50 [1]: 37.9 µM
TGI [1]: 82.3 µM
CC50 [1]: > 100 µM
GI50 (MCF7): 41.5 µM
LC50 (MCF7): > 100 µM
TGI (MCF7): 82.8 µM
GI50 at 72 h [2]: 28.9 µM
LC50 [2]: > 100 µM
TGI [2]: > 100 µM
GI50 at 72 h [3]: 38.9 µM
LC50 [3]: > 100 µM
TGI [3]: 88.24 µM

CSc1nc(NCCCCCO)c2cccnc2n1
GI50 (CCRF-CEM): > 100 µM
TGI (CCRF-CEM): > 100 µM
CC50 (CCRF-CEM): > 100 µM
GI50 (HT-29): 63.9 µM
TGI (HT-29): > 100 µM
CC50 (HT-29): > 100 µM
GI50 [1]: > 100 µM
TGI [1]: > 100 µM
CC50 [1]: > 100 µM
GI50 (MCF7): 48.9 µM
LC50 (MCF7): > 100 µM
TGI (MCF7): > 100 µM
GI50 at 72 h [2]: > 100 µM
LC50 [2]: > 100 µM
TGI [2]: > 100 µM
GI50 at 72 h [3]: > 100 µM
LC50 [3]: > 100 µM
TGI [3]: > 100 µM

C[Se]c1nc(N)c2cccnc2n1
GI50 (CCRF-CEM): 68.4 µM
TGI (CCRF-CEM): > 100 µM
CC50 (CCRF-CEM): > 100 µM
GI50 (HT-29): 44.1 µM
TGI (HT-29): 77.3 µM
CC50 (HT-29): > 100 µM
GI50 [1]: 78.2 µM
TGI [1]: > 100 µM
CC50 [1]: > 100 µM
GI50 (MCF7): 43 µM
LC50 (MCF7): > 100 µM
TGI (MCF7): > 100 µM
GI50 at 72 h [2]: 45.5 µM
LC50 [2]: > 100 µM
TGI [2]: 87.15 µM
GI50 at 72 h [3]: 39.7 µM
LC50 [3]: > 100 µM
TGI [3]: 90.81 µM

COc1cc([C@@H]2c3cc4c(cc3[C@@H](O[C@@H]3O[C@@H]5CO[C@@H](C)O[C@H]5[C@H](O)[C@H]3O)[C@H]3COC(=O)[C@H]23)OCO4)cc(OC)c1O [ETOPOSIDE]
GI50 (CCRF-CEM): 12.6 µM
TGI (CCRF-CEM): 50.1 µM
CC50 (CCRF-CEM): > 100 µM
TGI (HT-29): > 100 µM
CC50 (HT-29): > 100 µM
TGI (MCF7): > 100 µM
